Assay results as given in ChEMBL document CHEMBL4480369, “Discovery of 3-hydroxy-3-pyrrolin-2-one-based mPGES-1 inhibitors using a multi-step virtual screening protocol” (Medchemcomm, 2018).

Experiments:
[1] = target: T1, Prostaglandin E synthase (Homo sapiens) (UniProt O14684); assay: Inhibition of mPGES1 in IL1beta-stimulated human A549 cell microsomes assessed as residual activity at 10 uM using PGH2 as substrate preincubated for 15 mins followed by substrate addition and measured after 1 min by RP-HPLC analysis relative to control
T1 sequence (whole entry): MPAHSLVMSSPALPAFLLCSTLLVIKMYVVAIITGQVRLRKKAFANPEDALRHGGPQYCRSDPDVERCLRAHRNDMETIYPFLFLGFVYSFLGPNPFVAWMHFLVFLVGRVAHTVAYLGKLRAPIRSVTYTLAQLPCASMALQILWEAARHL
Method in brief: (§1)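 mPGES-1 source was microsomes from A549 cells treated 48 h with IL-1β (1 ng ml–1), obtained by sonication and differential centrifugation (10 000×g, then 174 000×g, 4 °C). Microsomes diluted in 0.1 M potassium phosphate pH 7.4 with 2.5 mM glutathione. Compound or DMSO vehicle added for 15 min at 4 °C; 20 μM PGH2 then reacted 1 min at 4 °C. Stopped with FeCl2/citric acid containing 11β-PGE2; PGE2 measured by SPE and RP-HPLC.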

[2] = target: T2, Prostaglandin E synthase (Homo sapiens, UniProt O14684); assay: Inhibition of mPGES1 in IL1beta-stimulated human A549 cell microsomes using PGH2 as substrate preincubated for 15 mins followed by substrate addition and measured after 1 min by RP-HPLC analysis; method in brief: as §1
T2 sequence (O14684 whole entry): T1 sequence (whole entry)

[3] = target: T3, Polyunsaturated fatty acid 5-lipoxygenase (Homo sapiens) (UniProt P09917); assay: Inhibition of 5-LO in human neutrophils assessed as residual activity at 10 uM using arachidonic acid as substrate preincubated for 10 mins followed by substrate addition and measured after 10 mins by RP-HPLC analysis
T3 sequence (whole entry): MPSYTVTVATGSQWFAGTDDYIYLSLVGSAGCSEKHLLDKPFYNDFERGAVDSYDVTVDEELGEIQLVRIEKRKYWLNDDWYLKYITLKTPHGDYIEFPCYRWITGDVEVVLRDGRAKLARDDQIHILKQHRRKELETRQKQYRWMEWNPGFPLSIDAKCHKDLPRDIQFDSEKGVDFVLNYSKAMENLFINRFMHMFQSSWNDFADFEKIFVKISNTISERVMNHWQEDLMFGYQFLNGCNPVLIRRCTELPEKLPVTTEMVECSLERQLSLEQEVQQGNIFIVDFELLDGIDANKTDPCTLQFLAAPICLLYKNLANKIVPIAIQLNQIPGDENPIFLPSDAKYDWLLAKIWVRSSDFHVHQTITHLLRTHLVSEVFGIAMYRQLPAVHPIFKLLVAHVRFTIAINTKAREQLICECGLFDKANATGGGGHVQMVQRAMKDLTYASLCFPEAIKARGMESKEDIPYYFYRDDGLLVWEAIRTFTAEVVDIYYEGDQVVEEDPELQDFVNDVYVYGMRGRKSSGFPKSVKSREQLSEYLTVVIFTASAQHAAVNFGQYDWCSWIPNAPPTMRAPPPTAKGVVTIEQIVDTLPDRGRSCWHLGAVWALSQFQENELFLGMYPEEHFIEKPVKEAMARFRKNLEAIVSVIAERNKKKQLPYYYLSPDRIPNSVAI
Method in brief: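 Freshly isolated human peripheral-blood neutrophils at 5 × 10^6 cells per ml in PBS pH 7.4 with 1 mM CaCl2 and 1 mg mL–1 glucose. Cells pre-treated 10 min with compound in DMSO (final 0.1%). Stimulated with 2.5 μM Ca2+ ionophore A23187 plus 20 μM arachidonic acid for 10 min at 37 °C, then stopped on ice with methanol. After C18 solid-phase extraction, LTB4 all-trans isomers and 5-H(P)ETE quantified by RP-HPLC against PGB1 internal standard.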

| Compound | Activity [1] [%] | IC50 [2] [nM] | Activity [3] [%] |
| --- | --- | --- | --- |
| CC(=O)N[C@H]1[C@H](Oc2ccc(Nc3nc(-c4ccc(Cl)cc4)nc4ccccc34)cc2)O[C@H](CO)[C@@H](O)[C@H]1O | 80.1 |  |  |
| COc1ccc(C(=O)N/C(=C\c2ccc(-c3ccccc3Cl)o2)C(=O)NCCCO)cc1 | 72.1 |  |  |
| Cc1sc2ncn(CC(=O)Nc3ccc(Oc4ccccc4)cc3)c(=O)c2c1-c1ccccc1 | 82.6 |  |  |
| CCOC(=O)C1CCCN(c2nc3c(C)cccn3c(=O)c2/C=C(\C#N)C(=O)NCc2ccccc2)C1 (configuration not stated) | 86.8 |  |  |
| COc1ccc(C(=O)N/C(=C\c2ccc(-c3cccc(C(F)(F)F)c3)o2)C(=O)NC(C)(C)C)cc1 | 88.6 |  |  |

The next lines start with the values.

| Activity [1] [%] | IC50 [2] [nM] | Activity [3] [%] | Compound |
| --- | --- | --- | --- |
| 65.3 |  |  | CCOc1ccc(N2CC(c3nc4ccccc4n3CCOc3ccc(Cl)cc3)CC2=O)cc1 (configuration not stated) |
| 25 | 1900 | 56.6 | O=C(C1=C(O)C(=O)N(c2ncc(S(=O)(=O)c3ccc([N+](=O)[O-])cc3)s2)C1c1cccc(Cl)c1)c1ccc(Cl)cc1 (configuration not stated) |
| 30.5 | 3700 | 92.5 | CCOc1ccc(C2C(C(=O)c3cc4ccccc4o3)=C(O)C(=O)N2c2nnc(SCc3ccc(Cl)cc3)s2)cc1OC (configuration not stated) |
